Published values gathered from unrelated publications.
Compare with care: the assays were run in different laboratories.
Target: Mitogen-activated protein kinase kinase kinase 7 (MAP3K7, Homo sapiens, UniProt O43318)
Residues used in one study (O43318 1-606): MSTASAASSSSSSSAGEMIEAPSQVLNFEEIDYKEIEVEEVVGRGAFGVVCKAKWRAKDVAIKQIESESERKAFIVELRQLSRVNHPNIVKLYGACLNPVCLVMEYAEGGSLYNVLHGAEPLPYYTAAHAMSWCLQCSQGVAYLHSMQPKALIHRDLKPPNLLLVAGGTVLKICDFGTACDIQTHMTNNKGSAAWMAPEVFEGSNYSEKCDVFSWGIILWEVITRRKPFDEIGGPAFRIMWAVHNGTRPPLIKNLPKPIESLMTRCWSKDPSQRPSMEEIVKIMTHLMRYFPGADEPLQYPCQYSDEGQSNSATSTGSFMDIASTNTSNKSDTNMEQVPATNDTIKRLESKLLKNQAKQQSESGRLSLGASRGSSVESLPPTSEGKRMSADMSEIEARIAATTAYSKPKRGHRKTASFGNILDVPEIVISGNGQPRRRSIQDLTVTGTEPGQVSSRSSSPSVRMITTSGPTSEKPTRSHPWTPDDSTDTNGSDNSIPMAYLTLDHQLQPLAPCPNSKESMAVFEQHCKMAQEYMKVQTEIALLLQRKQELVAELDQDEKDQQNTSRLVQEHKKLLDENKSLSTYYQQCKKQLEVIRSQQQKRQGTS

For `CN1CCN(C(=O)c2ccc(NC(=O)Nc3ccc(N(C)c4ccnc(Nc5ccc(CS(C)(=O)=O)cc5)n4)cc3)cc2)CC1`, the remaining binding was 25% (binding, competition with immobilised ligand; 1 µM).
With `CC#CC(=O)N1CCC[C@H]1c1nc(-c2ccc(C(=O)Nc3ccccn3)cc2)c2c(N)nccn12` the inhibition was 12% (enzyme activity, inhibitor; 1 µM).
The inhibition of `Cc1cc(O)c(-c2ccc([C@@H](C)CN(C)C)cc2)c2c1[nH]c(=O)c1sccc12` is reported as -18.1% (enzyme activity, inhibitor; 0.1 µM).
`CS(=O)(=NC#N)c1ccccc1Nc1nc(Nc2ccc(CO)nc2)ncc1Cl` (centres unmarked) has a remaining activity of 55.8% (enzyme activity, inhibitor; 1 µM).
For `CCCCC(=O)Nc1ccc(-c2ccc3ncn(CCC)c(=O)c3c2)cn1`, the remaining binding was 87% (binding, competition with immobilised ligand; 0.5 µM).
The remaining binding of `C[C@H]1CC[C@H](n2c3cnccc3c3cnc(Nc4ccc5c(n4)CCN(C(=O)CO)C5)nc32)CC1` is reported as 47% (binding, competition with immobilised ligand; 1 µM).
With `CS(=O)(=O)c1ccccc1Nc1nc(Nc2ccnc(CO)c2)ncc1Cl` the remaining activity was 70.7% (enzyme activity, inhibitor; 1 µM).
For `C=CC(=O)N1CCC([C@@H]2CCNc3c(C(N)=O)c(-c4ccc(Oc5ccccc5)cc4)nn32)CC1`, the inhibition was 19% (enzyme activity, inhibitor; 1 µM).
